Experimental data: ChEMBL document CHEMBL1124066, “Renin inhibitors containing psi[CH2O] pseudopeptide inserts” (J Med Chem, 1988)
*1 amine or outer side, *2 acyl side, *3 side chain or, on linkers, in order; H or OH if unused. Where a SMILES comes first, the peptide text is derived from it. [ ]: non-standard residue; d: D form. The star is where a group is joined. X1 = O=C([C@H](Cc1ccccc1)OC[C@@H]1CCCN1[*:1])[*:2]; X2 = CC(CN[*:1])CC(N)C(O)CC(=O)[*:2]; NHCH2(2-pyridyl) = c1ccc(CN*)nc1; Boc = CC(C)(C)OC(=O)*; For = O=C*

How the values were obtained:
Renin = biological target: T1, Renin (Homo sapiens, UniProt P00797); assay: Inhibition of Human plasma renin; type: cell-free
T1 sequence (P00797 whole entry): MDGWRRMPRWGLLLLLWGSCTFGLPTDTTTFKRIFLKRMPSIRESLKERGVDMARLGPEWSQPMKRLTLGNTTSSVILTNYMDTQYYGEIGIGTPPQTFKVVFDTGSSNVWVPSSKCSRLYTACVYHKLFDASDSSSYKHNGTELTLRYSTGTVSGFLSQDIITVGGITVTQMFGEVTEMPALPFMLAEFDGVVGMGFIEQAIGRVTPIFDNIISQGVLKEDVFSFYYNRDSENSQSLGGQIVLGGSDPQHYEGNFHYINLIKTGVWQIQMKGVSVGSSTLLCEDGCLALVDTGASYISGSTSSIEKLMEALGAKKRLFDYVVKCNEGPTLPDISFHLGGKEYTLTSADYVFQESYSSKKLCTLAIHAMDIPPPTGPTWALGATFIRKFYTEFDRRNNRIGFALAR
Outline: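 Lyophilized human plasma containing 0.1% EDTA was used for angiotensin I generation with phenylmethanesulfonyl fluoride and maleate buffer pH 6.0. Inhibitor was added in a 1% Tween 80/water vehicle, followed by 90 min at 37 °C. Angiotensin I was measured by radioimmunoassay. Percent inhibition was taken against control tubes. IC50 was estimated graphically from 3-4 inhibitor concentrations on a semilog plot.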

[1] = biological target: Chymotrypsinogen A (Bos taurus) (UniProt P00766); assay: % compound remaining at 60 min in presence of degradative […] (in vitro)
Outline: (§1)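 Enzyme stocks were made in 50 mM Tris-HCl pH 7.5 (stock chymotrypsin 25 units/mL; elastase and carboxypeptidase Y 50 units/mL). Peptide at 0.8 mg/mL in 10% DMSO/Tris received 5 µL enzyme per 0.25 mL and was incubated at 37 °C for 0 or 60 min, then quenched with HPLC solvent B. Reverse-phase HPLC used an acetonitrile gradient. The 204 nm peak height was compared with the 0-min control. Incubations were run in triplicate, each assayed in duplicate.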

[2] = % compound remaining at 60 min in presence of degradative enzyme carboxypeptidase Y (in vitro); outline: as §1
Homo sapiens = species on record: Homo sapiens; assay: % compound remaining at 60 min in presence of degradative enzyme elastase (in vitro); type: functional; outline: as §1

| IC50 (Renin) [µM] | Compound | further results |
| --- | --- | --- |
| 1.8 | CC[C@H](C)[C@H](NC(=O)[C@H](CC(C)C)OC[C@H](CC(C)C)NC(=O)[C@H](Cc1cnc[nH]1)NC(=O)[C@H](Cc1ccccc1)NC(=O)[C@@H]1CCCN1C(=O)[C@H](Cc1cnc[nH]1)NC(=O)[C@@H]1CCCN1)C(=O)N[C@@H](Cc1cnc[nH]1)C(=O)N[C@H](CCCCN)C(=O)O |  |
| 7 | CC(C)[C@H](NC(=O)[C@H](Cc1ccccc1)NC(=O)[C@H](Cc1ccccc1)NC(=O)[C@H](Cc1ccccc1)NC(=O)[C@H](Cc1c[nH]cn1)NC(=O)[C@H](Cc1ccccc1)NC(=O)[C@@H]1CCCN1C(=O)[C@H](Cc1c[nH]cn1)NC(=O)[C@@H]1CCCN1)C(=O)N[C@@H](Cc1ccc(O)cc1)C(=O)N[C@@H](CCCCN)C(=O)O [RIP] (H-PHPFHFFFVYK-OH) | Remaining [1]: 3%; Remaining [2]: 2% |
| 5.8 | CC[C@H](C)[C@H](NC(=O)CC(O)C(N)CC(C)CNC(=O)[C@H](Cc1c[nH]cn1)NC(=O)[C@H](Cc1ccccc1)NC(=O)[C@@H]1CCCN1C(=O)OC(C)(C)C)C(=O)N[C@@H](Cc1ccccc1)C(=O)OC (stereo not given in full) (Boc-PFH[X2]IF-OMe) |  |
| 3 | CC[C@H](C)[C@H](NC(=O)[C@@H](NCC(O)[C@H](CC(C)C)NC(=O)[C@H](Cc1cnc[nH]1)NC(=O)[C@H](Cc1ccccc1)OC[C@@H]1CCCN1C(=O)[C@H](Cc1cnc[nH]1)NC(=O)OC(C)(C)C)C(C)C)C(=O)NCc1ccccn1 (stereo not given in full) |  |
| 1000 | CC[C@H](C)[C@H](NC(=O)CC(O)C(N)CC(C)CNC(=O)[C@H](Cc1cnc[nH]1)NC(=O)[C@H](Cc1ccccc1)OC[C@@H]1CCCN1C(=O)[C@H](Cc1cn(C=O)c2ccccc12)NC(=O)OC(C)(C)C)C(=O)N[C@@H](Cc1ccccc1)C(=O)OC (stereo not given in full) (Boc-W(For)[X1]H[X2]IF-OMe) |  |
| 4.1 | CC[C@H](C)[C@H](NC(=O)CC(O)C(N)CC(C)CNC(=O)[C@H](Cc1cnc[nH]1)NC(=O)[C@H](Cc1ccccc1)NC(=O)[C@@H]1CCCN1C(=O)OC(C)(C)C)C(=O)NCc1ccccn1 (stereo not given in full) (Boc-PFH[X2]I-{NHCH2(2-pyridyl)}) |  |
| 440 | CC[C@H](C)[C@H](NC(=O)CC(O)C(N)CC(C)CNC(=O)[C@H](Cc1c[nH]cn1)NC(=O)[C@H](Cc1ccccc1)OC[C@@H]1CCCN1C(=O)[C@H](Cc1c[nH]cn1)NC(=O)OC(C)(C)C)C(=O)N[C@@H](Cc1ccccc1)C(=O)OC (stereo not given in full) (Boc-H[X1]H[X2]IF-OMe) |  |
| 100 | CC[C@H](C)[C@H](NC(=O)CC(O)C(N)CC(C)CNC(=O)[C@H](Cc1c[nH]cn1)NC(=O)[C@H](Cc1ccccc1)OC[C@@H]1CCCN1C(=O)[C@H](Cc1c[nH]cn1)NC(=O)OC(C)(C)C)C(=O)NCc1ccccn1 (stereo not given in full) |  |
| 18 | CC[C@H](C)[C@H](NC(=O)[C@H](C)OC[C@H](CC(C)C)NC(=O)[C@H](Cc1cnc[nH]1)NC(=O)[C@H](Cc1ccccc1)NC(=O)[C@@H]1CCCN1C(=O)[C@H](Cc1cnc[nH]1)NC(=O)[C@@H]1CCCN1)C(=O)N[C@@H](Cc1cnc[nH]1)C(=O)N[C@H](CCCCN)C(=O)O |  |
| 2.3 | CC[C@H](C)[C@H](NC(=O)[C@@H](NCC(O)[C@H](CC(C)C)NC(=O)[C@H](Cc1c[nH]cn1)NC(=O)[C@H](Cc1ccccc1)OC[C@@H]1CCCN1C(=O)OC(C)(C)C)C(C)C)C(=O)NCc1ccccn1 (stereo not given in full) |  |
| 1.6 | CC[C@H](C)[C@H](NC(=O)[C@@H](NCC(O)[C@H](CC(C)C)NC(=O)[C@H](Cc1c[nH]cn1)NC(=O)[C@H](Cc1ccccc1)OC[C@@H]1CCCN1C(=O)[C@H](Cc1ccccc1)NC(=O)OC(C)(C)C)C(C)C)C(=O)NCc1ccccn1 (stereo not given in full) |  |
| 2500 | CC[C@H](C)[C@H](NC(=O)CC(O)C(N)CC(C)CNC(=O)[C@H](Cc1cnc[nH]1)NC(=O)[C@H](Cc1ccccc1)OC[C@@H]1CCCN1C(=O)OC(C)(C)C)C(=O)N[C@@H](Cc1ccccc1)C(=O)OC (stereo not given in full) |  |
| 140 | CC[C@H](C)[C@H](NC(=O)CC(O)C(N)CC(C)CNC(=O)[C@H](Cc1cnc[nH]1)NC(=O)[C@H](Cc1ccccc1)OC[C@@H]1CCCN1C(=O)OC(C)(C)C)C(=O)NCc1ccccn1 (stereo not given in full) |  |
|  | CC(C)[C@H](NC(=O)[C@H](Cc1ccccc1)NC(=O)[C@H](Cc1ccccc1)NC(=O)[C@H](Cc1c[nH]cn1)NC(=O)[C@H](Cc1ccccc1)NC(=O)[C@@H]1CCCN1C(=O)[C@H](Cc1c[nH]cn1)NC(=O)[C@@H]1CCCN1)C(=O)N[C@@H](Cc1ccc(O)cc1)C(=O)N[C@@H](CCCCN)C(=O)O [RIP] (H-PHPFHFFVYK-OH) | Remaining (Homo sapiens): 13% |
| 0.05 | CC[C@H](C)[C@H](NC(=O)[C@@H](NC[C@H](CC(C)C)NC(=O)[C@H](Cc1c[nH]cn1)NC(=O)[C@H](Cc1ccccc1)NC(=O)[C@@H]1CCCN1C(=O)[C@H](Cc1c[nH]cn1)NC(=O)[C@@H]1CCCN1)C(C)C)C(=O)N[C@@H](Cc1c[nH]cn1)C(=O)N[C@H](CCCCN)C(=O)O |  |
| 0.36 | CC[C@H](C)[C@H](NC(=O)[C@@H](NCC(O)[C@H](CC(C)C)NC(=O)[C@H](Cc1cnc[nH]1)NC(=O)[C@H](Cc1ccccc1)NC(=O)[C@@H]1CCCN1C(=O)OC(C)(C)C)C(C)C)C(=O)NCc1ccccn1 (stereo not given in full) |  |
| 1.7 | CC[C@H](C)[C@H](NC(=O)[C@@H](OC[C@H](CC(C)C)NC(=O)[C@H](Cc1c[nH]cn1)NC(=O)[C@H](Cc1ccccc1)NC(=O)[C@@H]1CCCN1C(=O)[C@H](Cc1c[nH]cn1)NC(=O)[C@@H]1CCCN1)C(C)C)C(=O)N[C@@H](Cc1c[nH]cn1)C(=O)N[C@H](CCCCN)C(=O)O |  |
| 330 | CC[C@H](C)[C@H](NC(=O)CC(O)C(N)CC(C)CNC(=O)[C@H](Cc1c[nH]cn1)NC(=O)[C@H](Cc1ccccc1)OC[C@@H]1CCCN1C(=O)[C@H](Cc1cn(C=O)c2ccccc12)NC(C)=O)C(=O)N[C@@H](Cc1ccccc1)C(=O)OC (stereo not given in full) (Ac-W(For)[X1]H[X2]IF-OMe) |  |
